# ChEMBL document CHEMBL4007439, “Design, Synthesis, and Evaluation of a Novel Series of Oxadiazine Gamma Secretase Modulators for Familial Alzheimer's Disease” (J Med Chem, 2017)
# Legend:
# [1] = Half life in Wistar rat at 1 mg/kg, iv; type: ADME, organism-based; settings: in vivo
# In short: (§1)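 Intravenous dosing at 1 mg/kg; half-life, steady-state volume of distribution and clearance derived from the i.v. administration.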
# [2] = Half life in Cynomolgus monkey at 1 mg/kg, iv; type: ADME, organism-based, Macaca fascicularis; settings: in vivo; in short: as §1
# [3] = Volume of distribution at steady state in Wistar rat at 1 mg/kg, iv; type: ADME, organism-based; settings: in vivo, read-out: Vdss; in short: as §1
# [4] = Volume of distribution at steady state in Cynomolgus monkey at 1 mg/kg, iv; type: ADME, organism-based, Macaca fascicularis; settings: in vivo, read-out: Vdss; in short: as §1
# [5] = Clearance in Wistar rat at 1 mg/kg, iv; type: ADME, organism-based; settings: in vivo; in short: as §1
# Cytochrome P450 3A4 [6] = molecular target: T1, Cytochrome P450 3A4 (Homo sapiens, UniProt P08684); test: Time dependent inhibition of CYP3A4 (unknown origin) at 5 to 25 uM; type: ADME
# T1 sequence (P08684 whole entry): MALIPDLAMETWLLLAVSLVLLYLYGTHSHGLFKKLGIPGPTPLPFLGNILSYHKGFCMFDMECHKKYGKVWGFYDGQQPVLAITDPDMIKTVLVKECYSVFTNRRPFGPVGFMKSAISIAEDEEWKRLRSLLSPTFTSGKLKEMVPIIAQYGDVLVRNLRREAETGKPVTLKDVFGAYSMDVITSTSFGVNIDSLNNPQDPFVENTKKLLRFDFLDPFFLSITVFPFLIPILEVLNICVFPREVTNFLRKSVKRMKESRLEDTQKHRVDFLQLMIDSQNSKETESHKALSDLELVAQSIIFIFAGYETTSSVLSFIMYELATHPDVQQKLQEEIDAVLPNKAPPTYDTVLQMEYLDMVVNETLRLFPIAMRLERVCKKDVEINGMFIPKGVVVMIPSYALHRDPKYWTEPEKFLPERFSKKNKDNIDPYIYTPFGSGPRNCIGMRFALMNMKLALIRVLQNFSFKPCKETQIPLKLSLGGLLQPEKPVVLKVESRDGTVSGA
# [7] = AUClast in Wistar rat at 10 mg/kg, po; type: ADME, organism-based; parameters: dose 10 mg/kg, route oral, time 0 - last; settings: in vivo
# In short: (§2)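 Oral dosing; AUC and Cmax taken from the p.o. administration; bioavailability (%F) calculated from p.o. and i.v. data.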
# Cynomolgus monkey [8] = test: AUClast in Cynomolgus monkey at 10 mg/kg, po; type: ADME, organism-based, Macaca fascicularis; parameters: dose 10 mg/kg, route oral, time 0 - last; settings: in vivo; in short: as §2
# [9] = Cmax in Wistar rat at 10 mg/kg, po; type: ADME, organism-based; parameters: dose 10 mg/kg, route oral; settings: in vivo; in short: as §2
# [10] = Cmax in Cynomolgus monkey at 10 mg/kg, po; type: ADME, organism-based, Macaca fascicularis; parameters: dose 10 mg/kg, route oral; settings: in vivo; in short: as §2
# [11] = Oral bioavailability in Wistar rat at 10 mg/kg; type: ADME, organism-based; settings: in vivo; in short: as §2
# Cynomolgus monkey [12] = test: Oral bioavailability in Cynomolgus monkey at 10 mg/kg; type: ADME, organism-based, Macaca fascicularis; settings: in vivo; in short: as §2
# [13] = Permeability from apical to basolateral side in human Caco2 cells; type: ADME, cell-based; settings: Caco-2, read-out: permeability
# In short: (§3)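 Caco-2 monolayer assay; apical-to-basolateral permeability (cm/s) and efflux ratio used to judge P-gp efflux potential.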
# [14] = Efflux ratio of permeability in human Caco2 cells; type: ADME, cell-based; settings: Caco-2; in short: as §3
# [15] = molecular target: Voltage-gated inwardly rectifying potassium channel KCNH2 (Homo sapiens, UniProt Q12809); test: Inhibition of human ERG by patch clamp assay
# Sequence of Voltage-gated inwardly rectifying potassium channel KCNH2 (Q12809 whole entry): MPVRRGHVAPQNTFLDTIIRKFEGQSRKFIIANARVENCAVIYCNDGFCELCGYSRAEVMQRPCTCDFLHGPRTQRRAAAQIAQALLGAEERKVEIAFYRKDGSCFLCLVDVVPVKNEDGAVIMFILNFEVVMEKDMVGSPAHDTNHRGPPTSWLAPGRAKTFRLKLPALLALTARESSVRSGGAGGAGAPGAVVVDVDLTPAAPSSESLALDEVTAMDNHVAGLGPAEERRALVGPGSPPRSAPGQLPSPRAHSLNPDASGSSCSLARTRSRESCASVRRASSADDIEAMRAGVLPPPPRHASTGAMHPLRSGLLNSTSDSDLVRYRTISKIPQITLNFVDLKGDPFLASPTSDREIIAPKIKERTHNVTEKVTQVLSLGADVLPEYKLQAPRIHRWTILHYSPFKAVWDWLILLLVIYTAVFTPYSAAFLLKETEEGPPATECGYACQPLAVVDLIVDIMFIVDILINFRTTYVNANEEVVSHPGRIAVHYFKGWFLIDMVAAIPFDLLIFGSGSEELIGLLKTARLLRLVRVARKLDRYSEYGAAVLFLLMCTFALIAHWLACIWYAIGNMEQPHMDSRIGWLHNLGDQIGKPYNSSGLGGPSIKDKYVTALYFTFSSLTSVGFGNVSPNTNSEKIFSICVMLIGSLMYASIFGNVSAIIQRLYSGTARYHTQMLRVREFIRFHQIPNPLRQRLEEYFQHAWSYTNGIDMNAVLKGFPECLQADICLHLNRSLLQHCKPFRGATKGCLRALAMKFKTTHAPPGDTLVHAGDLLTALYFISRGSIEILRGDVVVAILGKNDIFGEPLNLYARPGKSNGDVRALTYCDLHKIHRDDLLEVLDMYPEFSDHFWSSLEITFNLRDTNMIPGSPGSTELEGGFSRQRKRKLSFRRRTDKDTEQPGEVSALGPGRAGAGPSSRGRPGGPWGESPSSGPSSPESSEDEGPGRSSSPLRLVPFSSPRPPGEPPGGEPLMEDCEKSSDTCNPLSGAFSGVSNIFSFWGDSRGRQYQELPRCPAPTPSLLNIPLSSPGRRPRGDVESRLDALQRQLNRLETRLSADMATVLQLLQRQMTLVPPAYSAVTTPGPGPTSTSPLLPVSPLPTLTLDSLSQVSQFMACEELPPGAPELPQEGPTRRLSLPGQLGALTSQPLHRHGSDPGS
# In short: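 Functional patch clamp assay of hERG current; IC50 derived.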
# Cytochrome P450 3A4 [16] = molecular target: T1, Cytochrome P450 3A4; test: Inhibition of CYP3A4 (unknown origin); type: ADME
# Cytochrome P450 2C19 = Cytochrome P450 2C19 (Homo sapiens, UniProt P33261); test: Inhibition of CYP2C19 (unknown origin); type: ADME
# Sequence of Cytochrome P450 2C19 (P33261 whole entry): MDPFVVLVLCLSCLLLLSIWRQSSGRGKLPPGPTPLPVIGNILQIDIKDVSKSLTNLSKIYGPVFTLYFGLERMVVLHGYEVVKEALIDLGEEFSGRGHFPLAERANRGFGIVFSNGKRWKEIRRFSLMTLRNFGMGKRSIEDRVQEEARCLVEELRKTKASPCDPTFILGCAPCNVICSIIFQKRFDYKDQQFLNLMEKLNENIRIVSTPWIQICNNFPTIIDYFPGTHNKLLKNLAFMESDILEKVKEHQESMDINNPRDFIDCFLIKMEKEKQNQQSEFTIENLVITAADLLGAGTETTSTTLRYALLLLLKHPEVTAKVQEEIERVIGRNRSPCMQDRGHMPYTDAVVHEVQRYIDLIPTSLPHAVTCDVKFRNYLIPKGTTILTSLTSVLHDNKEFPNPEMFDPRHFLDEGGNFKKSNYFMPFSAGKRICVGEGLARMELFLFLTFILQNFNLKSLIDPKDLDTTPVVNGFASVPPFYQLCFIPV
# Cytochrome P450 2C8 = molecular target: T2, Cytochrome P450 2C8 (Homo sapiens, UniProt P10632); test: Inhibition of CYP2C8 (unknown origin); type: ADME
# T2 sequence (P10632 whole entry): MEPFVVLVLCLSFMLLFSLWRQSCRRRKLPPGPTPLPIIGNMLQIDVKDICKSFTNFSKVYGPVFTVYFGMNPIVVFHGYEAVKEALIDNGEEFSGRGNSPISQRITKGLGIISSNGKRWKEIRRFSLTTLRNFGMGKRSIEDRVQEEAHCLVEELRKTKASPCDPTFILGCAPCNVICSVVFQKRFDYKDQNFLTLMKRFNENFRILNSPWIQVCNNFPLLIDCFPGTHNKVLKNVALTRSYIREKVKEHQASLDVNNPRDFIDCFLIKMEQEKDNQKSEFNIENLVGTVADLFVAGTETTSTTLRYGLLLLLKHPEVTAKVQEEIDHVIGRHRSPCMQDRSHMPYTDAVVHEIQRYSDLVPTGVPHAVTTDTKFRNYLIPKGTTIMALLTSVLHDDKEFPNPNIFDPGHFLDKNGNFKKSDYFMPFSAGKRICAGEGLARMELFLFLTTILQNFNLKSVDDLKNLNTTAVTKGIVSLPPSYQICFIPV
# Cytochrome P450 2C9 = Cytochrome P450 2C9 (Homo sapiens, UniProt P11712); test: Inhibition of CYP2C9 (unknown origin); type: ADME
# Sequence of Cytochrome P450 2C9 (P11712 whole entry): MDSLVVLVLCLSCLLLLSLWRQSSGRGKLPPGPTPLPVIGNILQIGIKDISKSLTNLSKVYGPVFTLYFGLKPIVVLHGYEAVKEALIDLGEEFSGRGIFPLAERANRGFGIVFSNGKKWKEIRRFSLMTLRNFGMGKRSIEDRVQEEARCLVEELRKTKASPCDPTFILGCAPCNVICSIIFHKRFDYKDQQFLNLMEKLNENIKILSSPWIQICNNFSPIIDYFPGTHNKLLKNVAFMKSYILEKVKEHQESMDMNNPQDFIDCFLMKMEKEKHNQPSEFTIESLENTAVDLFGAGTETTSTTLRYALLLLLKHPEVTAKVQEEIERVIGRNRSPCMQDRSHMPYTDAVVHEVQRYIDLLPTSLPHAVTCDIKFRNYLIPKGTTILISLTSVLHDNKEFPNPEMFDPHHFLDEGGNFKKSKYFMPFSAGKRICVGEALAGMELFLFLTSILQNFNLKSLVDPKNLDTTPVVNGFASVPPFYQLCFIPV
# Cytochrome P450 2D6 = Cytochrome P450 2D6 (Homo sapiens, UniProt P10635); test: Inhibition of CYP2D6 (unknown origin); type: ADME
# Sequence of Cytochrome P450 2D6 (P10635 whole entry): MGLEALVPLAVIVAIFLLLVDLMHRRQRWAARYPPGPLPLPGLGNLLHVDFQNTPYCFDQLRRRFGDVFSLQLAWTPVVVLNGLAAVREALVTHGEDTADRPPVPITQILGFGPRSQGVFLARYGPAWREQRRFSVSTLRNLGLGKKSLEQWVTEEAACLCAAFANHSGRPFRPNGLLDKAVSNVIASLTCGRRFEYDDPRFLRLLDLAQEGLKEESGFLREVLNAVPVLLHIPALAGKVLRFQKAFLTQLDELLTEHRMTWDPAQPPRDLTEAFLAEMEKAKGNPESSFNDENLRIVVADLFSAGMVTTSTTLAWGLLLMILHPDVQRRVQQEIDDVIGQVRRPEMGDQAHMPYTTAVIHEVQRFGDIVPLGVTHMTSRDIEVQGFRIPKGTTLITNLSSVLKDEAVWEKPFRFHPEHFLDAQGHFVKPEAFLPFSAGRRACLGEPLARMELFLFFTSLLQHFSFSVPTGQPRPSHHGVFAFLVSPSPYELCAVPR
# Cytochrome P450 1A2 = molecular target: T3, Cytochrome P450 1A2 (Homo sapiens, UniProt P05177); test: Inhibition of CYP1A2 (unknown origin); type: ADME
# T3 sequence (P05177 whole entry): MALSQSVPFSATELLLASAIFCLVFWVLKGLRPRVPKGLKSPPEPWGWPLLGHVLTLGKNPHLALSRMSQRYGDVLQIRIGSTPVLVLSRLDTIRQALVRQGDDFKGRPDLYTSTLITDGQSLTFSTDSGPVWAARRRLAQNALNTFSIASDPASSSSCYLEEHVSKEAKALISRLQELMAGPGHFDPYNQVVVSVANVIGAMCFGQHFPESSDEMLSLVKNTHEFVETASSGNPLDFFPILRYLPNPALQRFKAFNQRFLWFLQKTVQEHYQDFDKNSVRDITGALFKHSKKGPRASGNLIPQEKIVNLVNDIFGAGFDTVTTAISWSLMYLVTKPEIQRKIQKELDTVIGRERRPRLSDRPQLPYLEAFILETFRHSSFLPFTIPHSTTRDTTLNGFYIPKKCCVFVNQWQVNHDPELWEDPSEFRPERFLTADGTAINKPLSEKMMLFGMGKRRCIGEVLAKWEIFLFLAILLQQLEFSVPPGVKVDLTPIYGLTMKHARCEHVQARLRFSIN
# TK6 [17] = test: Genotoxicity in p53-competent human TK6 cells in absence of S9 fraction by GADD45alpha GFP reporter assay; type: toxicity, cell-based
# In short: (§4)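 GreenScreen GADD45alpha-GFP reporter assay in human cells, run externally.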
# TK6 [18] = test: Genotoxicity in p53-competent human TK6 cells in presence of S9 fraction by GADD45alpha GFP reporter assay; type: toxicity, cell-based; in short: as §4
# [19] = Total drug level in mouse brain at 30 mg/kg, po measured at 6 hrs post dose; type: ADME, organism-based; settings: read-out: Drug uptake
# In short: (§5)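 Single oral dose of 30 mg/kg; brain (mouse, rat) and rat CSF Aβ42 and Aβ37 measured 6 h post-dose, expressed relative to vehicle; total and free brain drug levels and brain:plasma ratio taken at the same time.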
# [20] = Ratio of drug level in brain to plasma in mouse at 30 mg/kg, po measured at 6 hrs post dose; type: ADME, organism-based; settings: read-out: BPR; in short: as §5
# Brain [21] = test: Unbound drug level in mouse brain at 30 mg/kg, po measured at 6 hrs post dose; type: ADME, organism-based; settings: in vivo; in short: as §5
# [22] = Aqueous solubility of compound in phosphate buffer at pH 7.4 after 90 mins; type: physicochemical
# In short: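 Kinetic solubility method in pH 7.4 phosphate buffer, incubated 90 min at room temperature.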
# [23] = Unbound intrinsic clearance in rat hepatocytes; type: ADME, cell-based, Hepatocyte
# Mus musculus [24] = test: Reduction in amyloid beta 42 levels in mouse brain at 30 mg/kg, po measured at 6 hrs post dose by ELISA; type: functional; in short: as §5
# [25] = Modulation of gamma-secretase in human H4 cells expressing human APP751 assessed as inhibition of amyloid beta 42 production incubated overnight by sandwich ELISA; type: cell-based; settings: Homo sapiens
# In short: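 Aβ42 EC50 in H4 cells overexpressing WT human APP751; each value is the average of n > 2 assays, each run in duplicate.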
# [26] = Total drug level in rat brain at 30 mg/kg, po measured at 6 hrs post dose; type: ADME, organism-based; settings: read-out: Drug uptake; in short: as §5
# Brain [27] = test: Unbound drug level in rat brain at 30 mg/kg, po measured at 6 hrs post dose; type: ADME, organism-based; settings: in vivo; in short: as §5
# Rattus norvegicus [28] = test: Reduction in amyloid beta 42 levels in rat brain at 30 mg/kg, po measured at 6 hrs post dose by ELISA; type: functional; in short: as §5
# Mus musculus [29] = test: Decrease in amyloid beta 42 AUC(1 to 24 hrs) in mouse brain at 30 mg/kg, po administered as single dose after 0.5 to 24 hrs; type: functional
# Mus musculus [30] = test: Increase in amyloid beta 37 levels in mouse brain at 30 mg/kg, po measured at 6 hrs post dose by ELISA relative to control; type: functional; in short: as §5
# Rattus norvegicus [31] = test: Increase in amyloid beta 37 levels in rat brain at 30 mg/kg, po measured at 6 hrs post dose by ELISA relative to control; type: functional; in short: as §5
# Rattus norvegicus [32] = test: Reduction in amyloid beta 42 levels in rat CSF at 30 mg/kg, po measured at 6 hrs post dose by ELISA; type: functional; in short: as §5
# Rattus norvegicus [33] = test: Increase in amyloid beta 37 levels in rat CSF at 30 mg/kg, po measured at 6 hrs post dose by ELISA relative to control; type: functional; in short: as §5
# Mus musculus [34] = test: Decrease in amyloid beta 42 in mouse brain at 30 mg/kg, po administered as single dose after 0.5 to 24 hrs; type: functional
# [35] = Cytotoxicity against human HepG2 cells assessed as reduction in cell viability by measuring ATP; settings: read-out: TC50 (the source's name)
# Mus musculus [36] = test: Increase in amyloid beta 37 levels in mouse brain at 30 mg/kg, po measured at 0.5 to 24 hrs post dose by ELISA relative to control
# Mus musculus [37] = test: Reduction in amyloid beta 42 levels in mouse brain at 90 mg/kg, po measured at 6 hrs post dose by ELISA; type: functional
# In short: (§6)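 Mice dosed 90 mg/kg; brain Aβ42 lowering, total brain drug concentration and brain:plasma ratio measured 6 hours post-dose.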
# [38] = Total drug uptake in mouse brain at 90 mg/kg, po measured at 6 hrs post dose; type: ADME, organism-based; settings: read-out: Drug uptake; in short: as §6
# [39] = Ratio of drug level in brain to plasma in mouse at 90 mg/kg, po measured at 6 hrs post dose; type: ADME, organism-based; settings: read-out: BPR; in short: as §6
structure (smiles),measurement,setting,value
COc1nc(C2=NOC[C@H](c3cc4ccccc4o3)N2)ccc1-n1cnc(C)c1,half-life,[1],2.2 h
same,half-life,[2],1.5 h
same,Vd,[3],1 L/kg
same,Vd,[4],0.9 L/kg
same,clearance,[5],5.8 mL/min/kg
same,TDI,Cytochrome P450 3A4 [6],Not Active
same,AUC(0-t),[7],67.8 µM·h
same,AUClast,Cynomolgus monkey [8],8.1 µM·h
same,Cmax,[9],7.3 µM
same,Cmax,[10],11 µM
same,bioavailability,[11],93%
same,F,Cynomolgus monkey [12],136%
same,Papp A→B,[13],10 ×10⁻⁶ cm/s
same,efflux ratio,[14],1.1
same,IC50,[15],15 µM
same,IC50,Cytochrome P450 3A4 [16],25 µM
same,IC50,Cytochrome P450 2C19,17 µM
same,IC50,Cytochrome P450 2C8,> 25 µM
same,IC50,Cytochrome P450 2C9,8 µM
same,IC50,Cytochrome P450 2D6,2 µM
same,IC50,Cytochrome P450 1A2,3 µM
same,Activity,TK6 [17],Non-Toxic
same,Activity,TK6 [18],Non-Toxic
same,concentration at 6 h,[19],29.8 to 30 µM
same,Kp at 6 h,[20],1.5
same,Drug uptake(free),Brain [21],427 nM
same,solubility at 1.5 h,[22],84 µM
same,CL free,[23],84 mL/min/kg
same,inhibition in vivo at 30 mg/kg,Mus musculus [24],43%
same,EC50,[25],0.035 µM
same,concentration at 6 h,[26],13.7 µM
same,Drug uptake(free),Brain [27],156 nM
same,inhibition in vivo at 30 mg/kg,Rattus norvegicus [28],30%
same,inhibition in vivo at 30 mg/kg,Mus musculus [29],34%
same,fold change (FC),Mus musculus [30],3.2
same,fold change (FC),Rattus norvegicus [31],2.5
same,inhibition in vivo at 30 mg/kg,Rattus norvegicus [32],58%
same,fold change (FC),Rattus norvegicus [33],20
same,Imax,Mus musculus [34],45%
same,CC50,[35],> 72 µM
same,fold change (FC),Mus musculus [36],3.1
COc1nc(C2=NOC[C@H](c3cc4ccccc4s3)N2)ccc1-n1cnc(C)c1,concentration at 6 h,[19],30.2 µM
same,Kp at 6 h,[20],2.8
same,Drug uptake(free),Brain [21],76 nM
same,CL free,[23],430 mL/min/kg
same,inhibition in vivo at 30 mg/kg,Mus musculus [24],34%
same,EC50,[25],0.008 µM
COc1nc(C2=NOC[C@H]3[C@@H](Oc4ccc(F)cc4C)CCCN23)ccc1-n1cnc(C)c1,EC50,[25],> 3 µM
COc1nc(C2=NOC[C@H](COc3ccc(F)cc3C)N2)ccc1-c1cnn(C)c1,EC50,[25],0.604 µM
COc1nc(C2=NOC[C@@H]3[C@H](Oc4ccc(Cl)cc4C(F)(F)F)CCCN23)ccc1-n1cnc(C)c1,inhibition in vivo at 90 mg/kg,Mus musculus [37],32%
same,concentration at 6 h,[38],36 µM
same,Kp at 6 h,[39],0.6
same,CL free,[23],4251 mL/min/kg
same,EC50,[25],0.015 µM
COc1nc(C2=NOC[C@H](COc3ccc(F)cc3C)N2)ccc1-n1cnc(C)c1,CL free,[23],1906 mL/min/kg
same,EC50,[25],0.051 µM
